B2AR ag – agonists of human beta-2 adrenergic receptor inducing internalization; Am2.2-beta2AR cells, FAP receptor internalization, flow cytometry; response, % (concentration not given with the values); 0.43% of 340,000 active;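 active = response above a set limit, near 3 SD of response in nonfluorescent compounds, cut at about 42% in these data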
Target sequence (P07550 whole entry, looked up): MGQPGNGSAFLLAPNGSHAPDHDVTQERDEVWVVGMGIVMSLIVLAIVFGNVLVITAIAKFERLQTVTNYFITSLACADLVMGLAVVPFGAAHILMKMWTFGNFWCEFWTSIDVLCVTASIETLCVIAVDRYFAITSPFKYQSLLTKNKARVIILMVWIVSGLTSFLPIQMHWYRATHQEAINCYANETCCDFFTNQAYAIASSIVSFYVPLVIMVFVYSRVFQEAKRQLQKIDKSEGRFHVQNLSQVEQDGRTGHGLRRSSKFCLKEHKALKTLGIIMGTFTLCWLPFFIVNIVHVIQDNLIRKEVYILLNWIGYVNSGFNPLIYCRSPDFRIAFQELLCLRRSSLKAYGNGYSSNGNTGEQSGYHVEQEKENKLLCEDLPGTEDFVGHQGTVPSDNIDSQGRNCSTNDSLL
rCAG binder – binds r(CAG) RNA repeats; inhibition, % at 3 µM; r(CAG) RNA repeat, TO-PRO-1 dye displacement fluorescence; AID 651821; 1.3% of 370,000 active;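 active = inhibition above the plate cutoff, the mean of all test compounds on that plate plus 3 SD, cut at about 35% in these data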;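 also: higher means more dye released from RNA so lower well fluorescence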
T cell modulator – T cell immune modulators affecting CD8 T cell-vesicle binding; 2C CD8+ T cell-vesicle binding, flow cytometry; hits give low values; response (vesicle binding), % at 7 µM; 0.068% of 330,000 active; AID 2052;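 active = response, share of CD8 T cells binding vesicles, and their 90th percentile fluorescence all below set limits, cut at about 80% in these data, passing the limit was not always enough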;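 also: values below 100% mean blocked vesicle binding to the CD8+ T cells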
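Assay system: 2C TCR transgenic mouse naive CD8+ T cells, MACS-purified | Read-out: CD8+ gate FL2 mean fluorescence as % of same-row positive control | Signal: High-throughput flow cytometry with anti-B7-1 and anti-CD8 staining | Timing: Binding step 1.5 h, 37 °C, antibody labelling 20 min, ice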
V-ATPase pHluor – alters yeast V-ATPase proton transport; S. cerevisiae, pHLuorin cytosolic pH fluorescence; 0.37% of 350,000 active; response, % at 10 µM; AID 504577; in the data active = response mostly above about 7.3%, no sharp cut-off; inactive = mostly below about 5.4%; also: actives read high
Exocytosis inh – lytic granule exocytosis inhibition; TALL-104 LAMP-1 surface exposure, flow cytometry; cells stimulated with thapsigargin and PMA; inhibition, % at 10 µM; 0.66% of 360,000 active; AID 651702;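 active = inhibition above about 55%, limit read from the data; inconclusive = no clear call, values can overlap the other calls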
MPTP inh – permeability transition pore inhibition. isolated mouse mitochondria, Ca2+ swelling absorbance, 30 min. inhibition, % at 10 µM. 1.4% of 360,000 active. AID 602449;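 active = inhibition of 50% or more, scaled per plate between neutral and stimulator controls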
B2AR ag CP1 – agonists of human beta-2 adrenergic receptor; shares compounds with B2AR ag; AID 540358; percent response (surface receptor), % at 10 µM; 25% of 1,100 active; Am2.2-beta2AR cells, FAP surface receptor, flow cytometry; hits give low values;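 active = surface receptor percent response at or below 58%, roughly 3 SD from nonfluorescent compounds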
B2AR FAP counter – counter-screen for beta-2AR agonists: fluorescence in Am2.2 cells. shares compounds with B2AR ag. FAP fluorogen flow cytometry, fluorescence counterscreen; hits give low values. calls only at 10 µM. 1,100 tested, under 10 active. AID 588765;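 active = percent response below a set limit in fluorescence channel 1 and below 50% in channel 8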
Large screens that a line does not name were inactive (follow-up assays come after a bar, where shown). A selection: hits, their analogues and other compounds. The true share with any hit is near 3.8%.

COC(=O)[C@]12C[C@H](CC(=O)NCc3ccccc3)C(=O)N(Cc3cccc4ccccc34)C1=C[C@H](C(C)(C)C)O[C@@H]2C	none (no result: B2AR ag, T cell modulator, V-ATPase pHluor, Exocytosis inh, MPTP inh)
CC(C)(C)c1ccc(-c2nnc(SCC(=O)Nc3cccc4ccccc34)n2Cc2ccco2)cc1	none (no result: B2AR ag, T cell modulator, V-ATPase pHluor, Exocytosis inh, MPTP inh)
Cc1nc([N+](=O)[O-])c(Br)n1Cc1ccc(Cl)c(Cl)c1	B2AR ag 57.6 (no result: T cell modulator) | B2AR ag CP1 inactive | B2AR FAP counter inactive
CN(CC(=O)N1CCN(c2ncccn2)CC1)S(=O)(=O)c1ccc(Cl)cc1	B2AR ag 111.7 | B2AR ag CP1 27.7 | B2AR FAP counter inactive
CN(C)CCCN(C(=O)CCc1ccccc1)c1nc2ccc(Br)cc2s1	B2AR ag 43.6 | B2AR ag CP1 inactive | B2AR FAP counter inactive
CCn1nc(NS(=O)(=O)c2ccc(C)cc2)c2cc3ccccc3nc21	none | B2AR ag CP1 inactive | B2AR FAP counter inactive
O=C(c1ccco1)N1CCCC(c2nc3c(nnn3Cc3c(Cl)cccc3Cl)c(=O)[nH]2)C1 (stereo not drawn)	B2AR ag 50.5 | B2AR ag CP1 inactive | B2AR FAP counter inactive
O=[N+]([O-])c1ccc(NN=C(Oc2ccccc2)c2ccc([N+](=O)[O-])cc2)cc1	none (no result: B2AR ag, T cell modulator)
COC(=O)[C@]12C[C@H](CC(=O)NCc3ccc(OC)c(OC)c3)C(=O)N(Cc3cccc4ccccc34)C1=C[C@H](C(C)(C)C)O[C@@H]2C	none (no result: B2AR ag, T cell modulator, V-ATPase pHluor, Exocytosis inh, MPTP inh)
CCCCCCSC1=C(C#N)C(c2ccccc2)CC(=O)N1 (stereo not drawn)	none
COc1ccc(C2/C=C\CN(C(=O)c3ccccc3)CC(=O)N2Cc2ccc(F)cc2)cc1 (stereo not drawn)	none | B2AR ag CP1 inactive | B2AR FAP counter inactive
CC(C)(C)c1ccc(-n2nc(C#N)c(Cl)cc2=O)cc1	B2AR ag 52.3 (no result: T cell modulator) | B2AR ag CP1 21.9 | B2AR FAP counter active
CN(CC(=O)N1CCN(c2ccccn2)CC1)S(=O)(=O)c1ccccc1	B2AR ag 50.7 | B2AR ag CP1 inactive | B2AR FAP counter inactive
CCCCNC(=O)OC1CCC12CCC(c1ccccc1)CC2 (stereo not drawn)	none (no result: B2AR ag, T cell modulator, V-ATPase pHluor, Exocytosis inh, MPTP inh)
Cc1cc(Nc2ccccc2)nn1C(=O)c1ccc(Br)cc1	B2AR ag 50.0 | B2AR ag CP1 inactive | B2AR FAP counter inactive
COc1ccc(-c2sc3cc4c(cc3c2C#Cc2cncn2C)OCO4)cc1	B2AR ag 56.4 | B2AR ag CP1 inactive | B2AR FAP counter inactive
CCC(Sc1ncccc1C(=O)O)C(=O)N1CCOCC1 (stereo not drawn)	none
COC(=O)C1=C(C)N(Cc2cccc(C(F)(F)F)c2)C(=NCC2CC2)NC1c1ccccc1C(F)(F)F (stereo not drawn)	none (no result: B2AR ag, T cell modulator, V-ATPase pHluor, Exocytosis inh, MPTP inh)
COC(=O)C1=C(C)N(Cc2ccccc2C(F)(F)F)C(=NCC2CC2)NC1c1cccc(F)c1 (stereo not drawn)	none (no result: B2AR ag, T cell modulator, V-ATPase pHluor, Exocytosis inh, MPTP inh)
CCn1nc(NS(=O)(=O)c2ccc(NC(C)=O)cc2)c2cc3ccccc3nc21	B2AR ag 52.9 | B2AR ag CP1 inactive | B2AR FAP counter inactive
CCCCNC(=O)NC1CCN(CC(=O)Nc2ccc3c(c2)OCCO3)CC1	none (no result: B2AR ag, T cell modulator, V-ATPase pHluor, Exocytosis inh, MPTP inh)
Cc1ccc(C(=O)Nc2ccc(O)cc2C(=O)O)cc1C	none | B2AR ag CP1 inactive | B2AR FAP counter inactive
Cc1c(CN2CCC(CO)(Cc3cccc(C(F)(F)F)c3)CC2)c2ccccc2n1C	B2AR ag 45.5 | B2AR ag CP1 inactive | B2AR FAP counter inactive
Cc1nn(-c2ccccc2)c(N2CCCC2)c1/C=N/NC(=O)c1cc(-c2ccccc2)nc2ccccc12	none
Cc1ccc(Nc2nc(-c3c(C)nc4ccccn34)cs2)cc1	B2AR ag 43.3 | B2AR ag CP1 inactive | B2AR FAP counter inactive
Cc1c(C(=O)Nc2ccc(S(N)(=O)=O)cc2)oc2ccc(Cl)cc12	none
O=c1[nH]c(-c2ccc3c(c2)OCO3)nc2c1sc(=S)n2-c1ccccc1	none
CCC(=O)NC(c1cccs1)c1ccc2cccnc2c1O (stereo not drawn)	none | B2AR ag CP1 inactive | B2AR FAP counter inactive
CN(C)[C@H]1CCN(c2cccc3c2S(=O)(=O)N2CC[C@@H](C2)O3)C1	none (no result: B2AR ag, T cell modulator, V-ATPase pHluor, Exocytosis inh, MPTP inh)
COc1ccc(C2/C=C\CN(Cc3ccc(N(C)C)cc3)CC(=O)N2Cc2ccc(F)cc2)cc1 (stereo not drawn)	B2AR ag 97.4 | B2AR ag CP1 27.1 | B2AR FAP counter inactive
COc1ccc(Cn2cc(COC(=O)Nc3ccc(F)cc3)nn2)cc1	none (no result: B2AR ag, T cell modulator, V-ATPase pHluor, Exocytosis inh, MPTP inh)
CCn1nc(NS(=O)(=O)c2ccc(F)cc2)c2cc3cccc(C)c3nc21	rCAG binder 62.7 | B2AR ag CP1 inactive | B2AR FAP counter inactive
O=C(NCCCCCCNC(=O)OCc1ccccc1)OCc1ccccc1	none (no result: T cell modulator)
COc1cc(C(=O)Oc2c(CN3CCOCC3)cc(Cl)c3cccnc23)cc(OC)c1OC	none (no result: rCAG binder) | B2AR ag CP1 inactive | B2AR FAP counter inactive
O=C(O)c1cc(O)ccc1NC(=O)c1cccc2ccccc12	B2AR ag 69.1 | B2AR ag CP1 inactive | B2AR FAP counter inactive
O=C1NC(=O)/C(=C\c2ccc(Br)o2)S1	none
O=C(CN(c1ccccc1F)S(=O)(=O)c1ccccc1)NC1CCCCCC1	B2AR ag 53.4 (no result: rCAG binder) | B2AR ag CP1 inactive | B2AR FAP counter inactive
CNc1ccc([N+](=O)[O-])cc1-c1nc2ccccc2[nH]c1=O	B2AR ag 61.5 | B2AR ag CP1 inactive | B2AR FAP counter inactive
O=C(CSc1nnc(-c2cccnc2)n1-c1ccc(Cl)cc1)Nc1ccccc1-c1ccccc1	none (no result: B2AR ag, T cell modulator, V-ATPase pHluor, Exocytosis inh, MPTP inh)
O=C(Oc1c(CN2CCOCC2)cc(Cl)c2cccnc12)c1ccccc1Cl	none | B2AR ag CP1 inactive | B2AR FAP counter inactive
COC(=O)C[C@@H]1CC[C@@H]2[C@H](COc3ccc(NC(=O)c4ccc(F)c(F)c4)cc3C(=O)N2C)O1	none (no result: B2AR ag, T cell modulator, V-ATPase pHluor, Exocytosis inh, MPTP inh)
O=C1OC(c2ccccc2)=N/C1=C\C=C\c1ccco1	none
CCCCCN1CCCCC(NC(=O)c2cccc(C(F)(F)F)c2)C1=O (stereo not drawn)	none (no result: B2AR ag, T cell modulator, V-ATPase pHluor, Exocytosis inh, MPTP inh)
CN(Cc1cn(CC2CCCCC2)nn1)S(=O)(=O)c1ccccc1Br	none (no result: B2AR ag, T cell modulator, V-ATPase pHluor, Exocytosis inh, MPTP inh)
CCOC(=O)c1cc(NC(=O)N(C)C2CCCCC2)c(C)nc1C	B2AR ag 47.8 | B2AR ag CP1 inactive | B2AR FAP counter inactive
COC(=O)c1cccc(OC[C@@H](O)CN2CCC(C(O)(c3ccccc3)c3ccccc3)CC2)c1	none (no result: B2AR ag, T cell modulator, V-ATPase pHluor, Exocytosis inh, MPTP inh)
C=CCN=C1NC(CCc2ccccc2)C(C(=O)OC)=C(C)N1C (stereo not drawn)	none (no result: B2AR ag, T cell modulator, V-ATPase pHluor, Exocytosis inh, MPTP inh)
CCN(CC)c1ccc(-n2c(O)c(C=C3N=c4ccccc4=N3)sc2=S)cc1	none
COc1ccc2c(c1)CN1C(=O)N(Cc3ccc(F)cc3)S(=O)(=O)CC21 (stereo not drawn)	none (no result: B2AR ag, T cell modulator, V-ATPase pHluor, Exocytosis inh, MPTP inh)
COc1ccccc1C1C(C(=O)c2ccc(C)o2)=C(O)C(=O)N1c1cc(C)on1 (stereo not drawn)	none
CC(C)N1C(=O)/C(=C/c2nc3ccccc3c(=O)n2-c2ccccc2)c2ccccc21	B2AR ag 47.1 | B2AR ag CP1 inactive | B2AR FAP counter inactive
CCn1nc(NS(=O)(=O)c2ccc([N+](=O)[O-])cc2)c2cc3ccccc3nc21	B2AR ag 64.1 | B2AR ag CP1 inactive | B2AR FAP counter inactive

High-throughput results (PubChem)
